Read-outs that look alike come from different tables or passages of the source. Peptide text beside a SMILES is read from it. * marks the point of attachment. Cbz = O=C(OCc1ccccc1)*
What was measured:
Type in all cases: biochemical
[1] = biological target: T1, chymotrypsin-like (ChL) activity of rabbit proteasome fraction II (Oryctolagus cuniculus, UniProt G1T4Q9); experiment: Inhibition of proteasome-catalyzed hydrolysis of ChL sensor ChL1–488
T1 sequence (G1T4Q9 1-263): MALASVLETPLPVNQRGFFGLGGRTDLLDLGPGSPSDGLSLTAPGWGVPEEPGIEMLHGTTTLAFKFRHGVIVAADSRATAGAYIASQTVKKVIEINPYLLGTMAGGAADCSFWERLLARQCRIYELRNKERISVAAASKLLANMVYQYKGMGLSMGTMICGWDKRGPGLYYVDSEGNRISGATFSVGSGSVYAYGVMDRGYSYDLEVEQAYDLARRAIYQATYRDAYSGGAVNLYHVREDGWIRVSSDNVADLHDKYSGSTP

[2] = biological target: T2, caspase-like (CaL) activity of rabbit proteasome fraction II (Oryctolagus cuniculus, UniProt A0A5F9DQW2); experiment: Inhibition of proteasome-catalyzed hydrolysis of CaL sensor CaL1–633
T2 sequence (A0A5F9DQW2 1-212): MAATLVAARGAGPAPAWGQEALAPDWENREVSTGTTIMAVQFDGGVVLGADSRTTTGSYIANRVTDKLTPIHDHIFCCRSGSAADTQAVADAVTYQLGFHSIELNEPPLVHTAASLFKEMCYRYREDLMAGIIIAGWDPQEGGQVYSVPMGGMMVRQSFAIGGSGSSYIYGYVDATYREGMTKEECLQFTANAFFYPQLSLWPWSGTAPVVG

[3] = test system: rabbit proteasome fraction II; experiment: Rate of proteolysis
How it was run: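 Fluorescence followed 2 h at RT. Rate came from a linear fit to the first 10% substrate consumption. FU were converted to μmol via overnight-spiked fold change and a standard line. No-enzyme controls were run. Values are mean ± SD of triplicates.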

[4] = biological target: yeast proteasome CaL mutant (Saccharomyces cerevisiae, UniProt P25043+P30656+P38624); experiment: Rate of sensor cleavage by yeast deficient lysate, CaL mutant
proteasome = test system: proteasome

IC50 [1] | IC50 [2] | proteolysis by the proteasome containing the mutation in the CaL subunit [4] | Compound | specific activity ([3]; 2.5 μM sensor) | specific activity ([3]; 5 μM sensor) | effect on TL activity (proteasome; in the presence of CaL1–633) | reduction of the rate of proteolysis of ChL1–488 (proteasome; in the presence of CaL1–633) | reduction of the rate of proteolysis of ChL1–488 (proteasome; in the presence of TL1–550) | effect on CaL activity (proteasome; in the presence of TL1–550) | enhancement of the rate of TL1–550 hydrolysis (proteasome; when ChL1–488 is present)
0.62 ± 0.06 µM | 180 ± 150 µM | – | CC(C)C[C@@H](C=O)NC(=O)[C@H](CC(C)C)NC(=O)[C@H](CC(C)C)NC(=O)OCc1ccccc1 [MG132] (Cbz-Leu-Leu-Leu-aldehyde) | – | – | – | – | – | – | –
– | – | not proteolyzed | DyLight633–nLPnLDK(AB40) [CaL1–633] | 0.03 ± 0.001 nmol min^–1 mg^–1 enzyme | 0.02 ± 0.002 nmol min^–1 mg^–1 enzyme | reduced | – | – | – | –
– | – | – | FAM–HHSLK(AB40) [ChL1–488] | 0.22 ± 0.02 nmol min^–1 mg^–1 enzyme | 0.31 ± 0.03 nmol min^–1 mg^–1 enzyme | – | up to 90% | up to 50% | – | –
– | – | – | TAMRA–LRRK(AB40) [TL1–550] | 0.05 ± 0.003 nmol min^–1 mg^–1 enzyme | 0.06 ± 0.001 nmol min^–1 mg^–1 enzyme | – | – | – | impaired | up to 5 fold

— PMC4340355 (ACS Chemical Biology, 2014)
